Consider 13 compounds from ChEMBL document CHEMBL1121477, “Noval antitumor nitrosoureas and related compounds and their reactions with DNA” (1980).

Values joined by “and” are separate entries in the source; they are usually repeats but may differ in a detail not shown here. Identical values can stand only once.

Assay [1] in a line: Compound was evaluated for its ability to exhibit alkylating property toward DNA at 5 mM in 180 min. In kind it is functional. The essentials: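 Alkylation was measured with PM2 covalently closed circular DNA (1.2 A280 units, 90% CCC) and 5 mM agent in 200 µL at 37 °C. Aliquots were taken into 20 mM potassium phosphate pH 11.8, 0.4 mM EDTA and 0.5 µg/mL ethidium, heated at 96 °C for 4 min, then rapidly cooled. Fluorescence loss relative to control gives the extent of alkylation.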

In assay [2] the test system is L1210. The assay is described as follows: Antitumor activity against lymphoid leukemia L1210 cell implanted in mice was measured by %T/C at a dosage of 200 mg/kg. In kind it is functional, Mus musculus. The essentials:
(§1)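 L1210 leukemia cells (10^5) implanted intraperitoneally in mice on day 0. Compounds were suspended in saline plus Tween 80 and injected intraperitoneally within 5 min of preparation, following Cancer Chemotherapy National Service Center specifications; dose is given per day. Read-outs were weight change from day 0 to 5 (treated vs control), survivors on day 5, mean survival time treated/control, and %T/C.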

Assay [3] deals with L1210. The assay is described as follows: Antitumor activity against lymphoid leukemia L1210 cell implanted in mice was measured by mean survival of mice expressed as treated/control at a dosage of 200 mg/kg (14.9/9.8). In kind it is functional, Mus musculus. The essentials:
as §1

A short description of assay [4]: Percent ability of compound to produce DNA interstrand cross-links was determined by the ethidium fluorescence assay at 6 hr and compared with antileukemic property. The assay is classed as functional. Details: concentration or dose not given beside the values. The essentials: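 λ-DNA (1.0 A260 unit) was incubated with 5 mM compound in 50 mM potassium phosphate pH 7.2 at 37 °C. Aliquots went into 20 mM potassium phosphate pH 11.8, 0.4 mM EDTA and 0.5 µg/mL ethidium, were heated at 96 °C for 3 min and rapidly cooled. Fluorescence relative to control ×100 gives % DNA molecules with ≥1 interstrand cross-link; accuracy about ±2%.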

Assay [5] concerns L1210. The assay is described as follows: Antitumor activity against lymphoid leukemia L1210 cell implanted in mice was measured by number of survivors on day 5 at a dosage of 200 mg/kg (6/6). The assay is classed as functional, Mus musculus. The essentials:
as §1

Assay [6] concerns L1210. The assay is described as follows: Antitumor activity against lymphoid leukemia L1210 cell implanted in mice was measured by wt.change of treated mice minus wt. change of control mice at 200 mg/kg from day 0-5 (-4.4/1.4). In kind it is functional, Mus musculus. The essentials:
as §1

The subject of assay [7] is L1210. The assay is described as follows: Antitumor activity against lymphoid leukemia L1210 cell implanted in mice was measured by wt.change of treated mice minus wt. change of control mice at 1.3 mg/kg from day 0-5 (-2.9/0.3). The assay is classed as functional, Mus musculus.
The subject of assay [8] is L1210. The assay is described as follows: Antitumor activity against lymphoid leukemia L1210 cell implanted in mice was measured by mean survival of mice expressed as treated/control at a dosage of 1.3 mg/kg (25.3/9.6). The assay is classed as functional, Mus musculus.
In assay [9] the test system is L1210. The assay is described as follows: Antitumor activity against lymphoid leukemia L1210 cell implanted in mice was measured by number of survivors on day 5 at a dosage of 1.3 mg/kg (6/6). The assay is classed as functional, Mus musculus.
The test system of assay [10] is L1210. The assay is described as follows: Antitumor activity against lymphoid leukemia L1210 cell implanted in mice was measured by %T/C at a dosage of 1.3 mg/kg. In kind it is functional, Mus musculus.
Assay [11] relates to L1210. The assay is described as follows: Antitumor activity against lymphoid leukemia L1210 cell implanted in mice was measured by wt.change of treated mice minus wt. change of control mice at 100 mg/kg from day 0-5 (-2.2/1.4). The assay is classed as functional, Mus musculus. The essentials:
as §1

Assay [12] has as its system L1210. The assay is described as follows: Antitumor activity against lymphoid leukemia L1210 cell implanted in mice was measured by %T/C at a dosage of 100 mg/kg. The assay is classed as functional, Mus musculus. The essentials: as §1
The subject of assay [13] is L1210. The assay is described as follows: Antitumor activity against lymphoid leukemia L1210 cell implanted in mice was measured by number of survivors on day 5 at a dosage of 100 mg/kg (6/6). The assay is classed as functional, Mus musculus. The essentials: as §1
Assay [14] concerns L1210. The assay is described as follows: Antitumor activity against lymphoid leukemia L1210 cell implanted in mice was measured by mean survival of mice expressed as treated/control at a dosage of 100 mg/kg (15.4/9.7). In kind it is functional, Mus musculus. The essentials:
as §1

For assay [15], the system named is L1210. The assay is described as follows: Antitumor activity against lymphoid leukemia L1210 cell implanted in mice was measured by %T/C at a dosage of 1 mg/kg. In kind it is functional, Mus musculus.
The subject of assay [16] is L1210. The assay is described as follows: Antitumor activity against lymphoid leukemia L1210 cell implanted in mice was measured by mean survival of mice expressed as treated/control at a dosage of 1 mg/kg (12.3/10.5). In kind it is functional, Mus musculus.
Assay [17] has as its system L1210. The assay is described as follows: Antitumor activity against lymphoid leukemia L1210 cell implanted in mice was measured by %T/C on a 1-9 day schedule. The assay is classed as functional, Mus musculus.
The subject of assay [18] is Mus musculus. The assay is described as follows: Antitumor activity against lymphoid leukemia L1210 cell implanted in mice was measured by wt.change of treated mice minus wt. change of control mice at 0.9 mg/kg from day 0-5 (-1.4/0.4). In kind it is functional.
Assay [19] relates to Mus musculus. The assay is described as follows: Antitumor activity against lymphoid leukemia L1210 cell implanted in mice was measured by number of survivors on day 5 at a dosage of 0.9 mg/kg (6/6). The assay is classed as functional.
The subject of assay [20] is Mus musculus. The assay is described as follows: Antitumor activity against lymphoid leukemia L1210 cell implanted in mice was measured by %T/C at a dosage of 0.9 mg/kg. The assay is classed as functional.
Assay [21] deals with Mus musculus. The assay is described as follows: Antitumor activity against lymphoid leukemia L1210 cell implanted in mice was measured by mean survival of mice expressed as treated/control at a dosage of 0.9 mg/kg (15.6/11.1). The assay is classed as functional.
The test system of assay [22] is L1210. The assay is described as follows: Antitumor activity against lymphoid leukemia L1210 cell implanted in mice was measured by wt.change of treated mice minus wt. change of control mice at 200 mg/kg from day 0-5 (-1.1/1.4). In kind it is functional, Mus musculus. The essentials:
as §1

Assay [23] relates to L1210. The assay is described as follows: Antitumor activity against lymphoid leukemia L1210 cell implanted in mice was measured by mean survival of mice expressed as treated/control at a dosage of 200 mg/kg (16.4/16.9). In kind it is functional, Mus musculus. The essentials: as §1

Turning to `CCN(N=O)C(N)=O`, the Alkylation in assay [1] amounted to 53%.

Usually T/C stands for the ratio of treated to control. In the case of `O=NN(CCOCCCl)C(=O)NC1CCCCC1`, the Alkylation in assay [1] amounted to 66%. The T/C with L1210 [2] came out at 152%. The Mean survival in the assay on L1210 [3] is recorded as 14.9 time day-1. In [4], this compound showed an Activity of 0%. In addition, the Survivals with L1210 [5] turned out to be 6. This compound also showed a Change in weight in the assay on L1210 [6] of -4.4 g.

For `CS(=O)(=O)OCCCl`, in [1], the Alkylation stood at 0%.

As to `NC(=O)N(CCCl)N=O`, the Change in weight in the assay on L1210 [7] is given as -2.9 g. The Mean survival with L1210 [8] stood at 25.3 time day-1. In assay [1], the Alkylation was 70%. The same compound came in with an Activity in assay [4] of 37%. Besides, the Survivals in the assay on L1210 [9] turned out to be 6. In the assay with L1210 [10], this compound gave a T/C of 263%.

`CC(=O)N(CCCl)N=O` yielded an Activity in assay [4] of 44%.

Consider `Cc1ccc(S(=O)(=O)OCCCl)cc1`, for which the Alkylation in assay [1] turned out to be 0%.

For `O=[N+]([O-])c1ccc(S(=O)(=O)OCCCl)cc1`, in assay [1], the Alkylation is 0%.

As to `O=NN(CC[S+]([O-])CCCl)C(=O)NC1CCCCC1` (stereo not given), in assay [1], the Alkylation stood at 84%. In [4], this compound came in with an Activity of 0%. In the assay on L1210 [11], this compound displayed a Change in weight of -2.2 g. The T/C with L1210 [12] was found to be 159%. The compound also yielded a Survivals in the assay with L1210 [13] of 6. Also, in the assay with L1210 [14], the Mean survival is reported as 15.4 time day-1.

Regarding `Cc1ccc(S(=O)(=O)N(CCCl)N=O)cc1`, in the assay on L1210 [15], the T/C is reported as 117%. In assay [4], this compound had an Activity of 0%. The Mean survival with L1210 [16] is 12.3 time day-1.

For the compound `O=NN(CCCl)C(=O)OCCCSSCCCOC(=O)N(CCCl)N=O`, in [4], the Activity was 8% and 25% and 21%. This compound also displayed a T/C in the assay with L1210 [17] of 136%.

`O=S(=O)(OCCCl)C(F)(F)F` yielded an Alkylation in assay [1] of 40%.

In the assay with Mus musculus [18], `CCOC(=O)N(CCCl)N=O` had a Change in weight of -1.4 g. The compound also gave a Survivals in the assay on Mus musculus [19] of 6. The T/C in the assay on Mus musculus [20] is reported as 140%. Also, in assay [4], the Activity was 12% and 24% and 28%. Besides, the Mean survival in the assay on Mus musculus [21] was determined as 15.6 time day-1.

The compound `O=NN(CCSCCO)C(=O)NC1CCCCC1` displayed a Change in weight with L1210 [22] of -1.1 g. The Alkylation in assay [1] is 96%. In the assay with L1210 [2], this compound returned a T/C of 110%. The same compound yielded an Activity in [4] of 0%. The compound also returned a Survivals in the assay on L1210 [5] of 6. In the assay with L1210 [23], this compound displayed a Mean survival of 16.4 time day-1.
